Bioassay records from PubChem BioAssay.
SUMO1 PPI mod – modulators of human SUMO1-mediated protein-protein interactions; P63165; SUMO1 binding to a labelled peptide, TR-FRET, 1 h; inhibition, % at 20 µM; actives 0.33% (n = 360,000); AID 602429; in the data active = inhibition above about 37%
Target sequence (P63165 whole entry, looked up): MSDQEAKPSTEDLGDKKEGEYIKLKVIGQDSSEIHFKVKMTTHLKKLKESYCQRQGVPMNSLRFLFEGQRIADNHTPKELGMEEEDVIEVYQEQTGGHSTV
LMPTP inh – LMPTP (human) inhibition. recombinant LMPTP-A, OMFP fluorogenic substrate, fluorescence intensity. actives 0.22% (n = 360,000). AID 651560. inhibition, % at 20 µM;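 active = compounds that cut the enzyme signal by at least half of the control window in the single-dose screen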;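 also: plate controls were DMSO wells with enzyme plus substrate for no effect and substrate without enzyme for full effect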
Target sequence (P24666 whole entry, looked up): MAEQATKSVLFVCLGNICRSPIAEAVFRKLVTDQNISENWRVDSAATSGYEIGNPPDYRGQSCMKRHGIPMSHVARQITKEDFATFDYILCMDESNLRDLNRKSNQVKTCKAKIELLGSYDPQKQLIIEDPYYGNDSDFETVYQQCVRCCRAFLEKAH
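Test system: LMPTP-A phosphatase enzyme. Amount: LMPTP-A at 0.625 nM final in the reaction. Reagent: OMFP substrate, 400 µM final. Times: 50 min at room temperature. Signal: endpoint fluorescence intensity from OMFP dephosphorylation. Read-out basis: % inhibition. Benchmarks: no-enzyme and uninhibited controls.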
STEP block – STEP (human) phosphatase inhibition | recombinant STEP, OMFP fluorogenic substrate, fluorescence | actives 0.25% (n = 360,000) | inhibition, % at 20 µM;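 active = inhibition at 20 µM, scaled per plate between control wells, above about 37%, limit read from the data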;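 also: 0% = DMSO with enzyme and substrate and 100% = substrate only without enzyme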
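Assay system: isolated STEP enzyme / Timing: 20 min at room temperature, dark / Doses: 20 µM, 1% DMSO / Technique: fluorescence intensity, excitation 480 nm, emission 540 nm / Reagent: fluorogenic phosphatase substrate OMFP at 25 µM final / Measure: percent inhibition scaled to no-enzyme and uninhibited-enzyme controls, plate-pattern corrected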
Scp1 inh – blocks human Scp-1 phosphatase activity; actives 0.88% (n = 340,000); inhibition, % at 20 µM; Recombinant Scp1, phosphopeptide, malachite green phosphate absorbance;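 active = inhibition above about 50% at 20 µM, limit read from the data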;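 also: plate controls were DMSO wells with enzyme for no effect and wells lacking enzyme for full effect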
Target sequence (Q9GZU7 76-261 limits assumed): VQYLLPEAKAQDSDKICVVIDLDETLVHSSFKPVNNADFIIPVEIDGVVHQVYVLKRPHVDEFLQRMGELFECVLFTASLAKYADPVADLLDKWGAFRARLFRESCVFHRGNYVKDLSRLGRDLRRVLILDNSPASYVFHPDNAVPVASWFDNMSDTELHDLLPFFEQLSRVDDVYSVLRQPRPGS
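Incubation: 45 min enzyme reaction at room temperature / System: truncated SCP-1 phosphatase (76-261aa) / Reagent: Phospho 17-mer peptide substrate / Buffer or medium: Acidic Tris acetate buffer with magnesium and detergent / Signal: absorbance at 630 nm / Doses: one concentration, 20 µM, with 1.0% DMSO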
DNMT1 inh – DNMT1 (human) enzyme inhibition. P26358. DNMT1 molecular beacon, Hinp1I cleavage, fluorescence. inhibition (reported as % activation of signal), % at 10 µM. actives 0.83% (n = 360,000); in the data active = inhibition above about 50%
Scp-1 conf – confirmation of human Scp-1 phosphatase inhibitors. shares compounds with Scp1 inh. recombinant SCP-1 catalytic domain, phosphate release, malachite green absorbance. inhibition, % at 20 µM. actives 61% (n = 2,500);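 also: plate controls were DMSO with enzyme for no effect and buffer wells lacking enzyme for full effect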
MG interference – counter-screen for Scp-1 inhibitors: colorimetric interference; shares compounds with Scp1 inh; Colorimetric interference counterscreen, malachite green absorbance 630 nm; apparent inhibition (interference), % at 20 µM; 2,500 tested, under 10 active; AID 540313;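 also: compounds added after enzyme reaction finished so only phosphate colour detection is probed; plate controls were DMSO wells with completed Scp-1 reaction for no effect and substrate wells lacking enzyme for full effect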
Scp1 DSF – validation of human Scp-1 inhibitors by thermal shift binding; shares compounds with Scp1 inh; Recombinant SCP1, Sypro Orange thermal shift Tm; thermal shift relative to vanadate control, % at 40 µM; actives 25% (n = 1,500);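 active = substances whose mean melting-temperature shift, as a percentage of the reference inhibitor's shift, reaches about 5.3%, limit read from the data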;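 also: 0% = Tm of DMSO wells and 100% = Tm with sodium orthovanadate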
An asterisk follows results filed as active. Compounds with a hit are over-represented: about 1.7% of the library has one in this group of screens.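 The calls were made as follows, unless noted: active = inhibition of at least 30% at 20 µM; inactive = the rest.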

Screening CC(c1ccccc1)C1OCC(C[N+]2(C)CCCCC2)O1 (stereo not drawn) returned SUMO1 PPI mod 2, LMPTP inh 1, STEP block -4, Scp1 inh 93*, DNMT1 inh -2, Scp-1 conf 83*, MG interference -13 and Scp1 DSF -5.
For O=C(N/N=C/c1ccccc1[N+](=O)[O-])c1ccc2c(c1)OCCO2 the results were SUMO1 PPI mod -39, LMPTP inh 0, STEP block 2, Scp1 inh -9 and DNMT1 inh -1.
Screening CCOc1ccc(OCCOC(=O)C2CCN(S(=O)(=O)c3ccc(C)c(C)c3)CC2)cc1 returned SUMO1 PPI mod 1, LMPTP inh 3, STEP block 2, Scp1 inh -9 and DNMT1 inh 2.
`C[C@H](CO)N1C[C@H](C)[C@@H](CN(C)Cc2ccc(C(=O)O)cc2)Oc2c(NS(=O)(=O)c3cccs3)cccc2C1=O` gave SUMO1 PPI mod 5, LMPTP inh -1, STEP block 5, Scp1 inh 50*, DNMT1 inh 1, Scp-1 conf -5 and MG interference -18.
For Brc1ccc(CSc2ncn[nH]2)cc1 the results were SUMO1 PPI mod -1, LMPTP inh 0, STEP block 6, Scp1 inh 51*, DNMT1 inh 0, Scp-1 conf 12 and MG interference -3.
For Cc1ccc(/C=N/NC(=O)Cn2nnc(N)n2)o1 the results were SUMO1 PPI mod -6, LMPTP inh -2, STEP block -2, Scp1 inh -4 and DNMT1 inh 0.
For CC(C)CNC(=O)COC(=O)c1c2c(nc3ccccc13)/C(=C\c1cccs1)CC2 the results were SUMO1 PPI mod -8, LMPTP inh 6, STEP block 0, Scp1 inh 7 and DNMT1 inh -1.
For CC1CCN(C2=NN3C(=N)/C(=C\c4ccc(OC(=O)c5ccco5)cc4)C(=O)N=C3S2)CC1 the results were SUMO1 PPI mod 13, LMPTP inh 0, STEP block 2, Scp1 inh 35 and DNMT1 inh 16.
Screening CC(C)CCN1CCN(Cc2nc3c(s2)CCCC3)CC1CCO (stereo not drawn) returned SUMO1 PPI mod -4, LMPTP inh 0, STEP block 1, Scp1 inh 4 and DNMT1 inh 3.
C[C@H]1COc2cccc(N3CCC[C@@H]3CO)c2S(=O)(=O)N1 was read as SUMO1 PPI mod 2 and LMPTP inh 1.
Screening N#CCC(=O)Nc1ccc(C(=O)OCC(=O)Nc2ccc3ccccc3c2)cc1 returned SUMO1 PPI mod 12, LMPTP inh 12, STEP block 3, Scp1 inh 52*, DNMT1 inh -23, Scp-1 conf 57*, MG interference -15 and Scp1 DSF 25*.
Cc1cc(=O)oc2cc(NC(=O)c3cc(F)ccc3F)ccc12 was read as SUMO1 PPI mod 17, LMPTP inh 17, STEP block 19, Scp1 inh 86*, DNMT1 inh 18, Scp-1 conf 62*, MG interference -12 and Scp1 DSF -29.
For Cc1ccc(-c2csc(C3=C(O)CN(NC(=O)c4ccc([N+](=O)[O-])cc4)C3=N)n2)cc1 the results were SUMO1 PPI mod -1, LMPTP inh 14, STEP block 4, Scp1 inh 23 and DNMT1 inh 36.
`O=C(NCc1ccco1)C1CCCN(S(=O)(=O)c2ccc(-n3cnnn3)cc2)C1` (stereo not drawn) gave SUMO1 PPI mod 14, LMPTP inh 1, STEP block 0, Scp1 inh 76*, DNMT1 inh -1, Scp-1 conf 69*, MG interference -7 and Scp1 DSF 3.
COc1ccc(Br)cc1C(=O)N/N=C/c1cccnc1 was read as SUMO1 PPI mod -5, LMPTP inh -1, STEP block -1, Scp1 inh -6 and DNMT1 inh 4.
`O=C(Nc1nnc(C2CC2)s1)C1CC(=O)N(c2ccc3c(c2)OCCO3)C1` (stereo not drawn) gave SUMO1 PPI mod 5, LMPTP inh 3, STEP block 3, Scp1 inh 61*, DNMT1 inh 40, Scp-1 conf 56*, MG interference -18 and Scp1 DSF 2.
For Oc1ccc(Br)c(CN2CCN(c3ncc(Cc4ccccc4)cn3)CC2)c1 the results were SUMO1 PPI mod 2 and LMPTP inh 1.
`O=C(Nc1ccccc1N1CCCC1)c1cccc(-c2cc3ccccc3oc2=O)c1` gave SUMO1 PPI mod -2, LMPTP inh 3, STEP block 8, Scp1 inh -2 and DNMT1 inh 3.
For COc1cccc(C(=O)Nc2cccc(NC(=O)c3ccccc3Cl)c2)c1 the results were SUMO1 PPI mod 0, LMPTP inh 0, STEP block 0, Scp1 inh -6 and DNMT1 inh -1.
Screening COc1ccc(NC(=O)N(C)C[C@H]2Oc3ccc(NC(=O)Nc4c(C)noc4C)cc3C(=O)N([C@H](C)CO)C[C@@H]2C)cc1 returned SUMO1 PPI mod 7, LMPTP inh 0, STEP block 2, Scp1 inh 62*, DNMT1 inh 4, Scp-1 conf -3 and MG interference -20.
For COc1ccc(/C=C2\SC(=S)N(CCC(=O)Nc3ccc(C(=O)O)cc3)C2=O)cc1 the results were SUMO1 PPI mod -19, LMPTP inh 90*, STEP block 95*, Scp1 inh 87*, DNMT1 inh 0, Scp-1 conf 69*, MG interference -14 and Scp1 DSF 21*.
O=C(N/N=C/c1ccc2c(c1)OCO2)c1ccc(COCC(F)(F)C(F)F)cc1 was read as SUMO1 PPI mod 6, LMPTP inh 25, STEP block 9, Scp1 inh 72*, DNMT1 inh 7, Scp-1 conf 77*, MG interference -11 and Scp1 DSF -12.
Screening CCOc1ccc(Br)cc1C(=O)N/N=C/c1ccc([N+](=O)[O-])cc1 returned SUMO1 PPI mod -7, LMPTP inh 38, STEP block 21, Scp1 inh 81*, DNMT1 inh 16, Scp-1 conf 32*, MG interference 4 and Scp1 DSF 3.
S=C(N/N=C/c1ccccc1Cl)Nc1cccc(Cl)c1Cl was read as SUMO1 PPI mod 2, LMPTP inh 0, STEP block 3, Scp1 inh -19 and DNMT1 inh 12.
